Published values from different studies.
Compare with care: the assays were run in different laboratories.
Technique: competition with immobilised ligand
RPS6KA3 N-terminal kinase domain: Ribosomal protein S6 kinase alpha-3, N-terminal kinase domain (RPS6KA3, Homo sapiens, UniProt P51812)
RPS6KA3 C-terminal kinase domain: Ribosomal protein S6 kinase alpha-3, C-terminal kinase domain (RPS6KA3, Homo sapiens, UniProt P51812)

CCN1CCN(Cc2ccc(C(=O)Nc3ccc(C)c(Oc4ccc5c(c4)CC(=O)N5)c3)cc2C(F)(F)F)CC1 — remaining binding (RPS6KA3 N-terminal kinase domain; binding; 1 µM): 100%
Cc1cnc(Nc2ccc(C(=O)N3CCC(N4CCCC4)CC3)cc2)nc1-c1cc2ccccc2s1 — remaining binding (RPS6KA3 C-terminal kinase domain; binding; 1 µM): 80%
CN(C)c1nccc(-c2cnc3ncccn23)n1 — remaining binding (RPS6KA3 C-terminal kinase domain; binding; 1 µM): 78%
COc1cnc(Nc2cccc(S(N)(=O)=O)c2)nc1N1CCN(c2ccccc2)C(=O)C1 — remaining binding (RPS6KA3 N-terminal kinase domain; binding; 1 µM): 64%
COc1ncc2cc3ccccc3nc2c1C#N — remaining binding (RPS6KA3 C-terminal kinase domain; cell-free assay; 5 µM): 96%
FC(F)(F)Oc1cccc(-c2cnc3ccc(-c4ccncc4)nn23)c1 — remaining binding (RPS6KA3 N-terminal kinase domain; binding; 5 µM): 57%
O=C(Nc1c[nH]nc1C(=O)NC1CCNCC1)c1cc(F)cc(F)c1 — remaining binding (RPS6KA3 N-terminal kinase domain; binding; 1 µM): 74%
CN(C)c1ncc(F)c(-c2cnn3ncccc23)n1 — remaining binding (RPS6KA3 C-terminal kinase domain; binding; 1 µM): 68%
Cc1c(NC(=O)c2cc(C(N)=O)nc3cc(F)ccc23)c(C(F)(F)F)nn1Cc1ccc(C(C)(C)C)cc1 — remaining binding (RPS6KA3 N-terminal kinase domain; cell-free assay; 1 µM): 100%
C[C@H]1CCN(c2nccc(-c3cnn4ncccc34)n2)C1 — remaining binding (RPS6KA3 C-terminal kinase domain; binding; 1 µM): 93%
O=C(c1ccc(Nc2ncc(Cl)c(-c3ccc(Cl)s3)n2)cc1)N1CCC(N2CCCC2)CC1 — remaining binding (RPS6KA3 C-terminal kinase domain; binding; 1 µM): 100%
CNC(=O)[C@@H]1CC[C@@H](n2c(-c3ccc4cnccc4c3)nc3ccc(C(=O)NCc4cccc(C(N)=O)c4)cc32)C1 — remaining binding (RPS6KA3 N-terminal kinase domain; binding; 1 µM): 87%
O=C(NCC1CCOCC1)c1n[nH]cc1NC(=O)c1c(F)cccc1F — remaining binding (RPS6KA3 C-terminal kinase domain; binding; 1 µM): 98%
N[C@@H]1CCN(c2nccc(-c3cnn4ncccc34)n2)C1 — remaining binding (RPS6KA3 C-terminal kinase domain; binding; 1 µM): 41%
c1ccc(N2CCN(Cc3nc4ccccc4[nH]3)CC2)nc1 — remaining binding (RPS6KA3 C-terminal kinase domain; binding; 1 µM): 100%
N#Cc1ccccc1CSc1nnc2c(n1)[nH]c1ccccc12 — remaining binding (RPS6KA3 N-terminal kinase domain; binding; 10 µM): 80%
CN(c1ccnc(CNc2nc(Nc3ccc4c(c3)CC(=O)N4)ncc2C(F)(F)F)n1)S(C)(=O)=O — remaining binding (RPS6KA3 N-terminal kinase domain; cell-free assay; 1 µM): 25%
Nc1ncc2c(n1)-c1c([nH]c3ccc(C#CC4CC4)cc13)CCCC2 — remaining binding (RPS6KA3 C-terminal kinase domain; binding; 1 µM): 100%
C=CC(=O)N1CCC(C(=O)NCC(=O)N2CCN(c3nc(-c4cnc(N)nc4C(F)F)nc(N4CCOCC4)n3)CC2)CC1 — remaining binding (RPS6KA3 C-terminal kinase domain; binding; 1 µM): 63%
O=C(NCCCN1CCOCC1)c1ccc(Nc2nccc(-c3cc4ccccc4s3)n2)cc1 — remaining binding (RPS6KA3 N-terminal kinase domain; binding; 1 µM): 76%
CCc1ccccc1C(=O)Nc1n[nH]c2c(C)c(F)c(C3C(C#N)=C(C)N(C)C(C)=C3C#N)cc12 — remaining binding (RPS6KA3 N-terminal kinase domain; cell-free assay; 1 µM): 0.3%
O=C(c1ccc(Nc2nccc(-c3cc4ccccc4s3)n2)cc1)N1CCC(N2CCCC2)CC1 — remaining binding (RPS6KA3 N-terminal kinase domain; binding; 1 µM): 78%
CN(C)c1nccc(-c2cnn3ncccc23)n1 — remaining binding (RPS6KA3 C-terminal kinase domain; binding; 1 µM): 99%
NS(=O)(=O)c1cc(NC(=O)C2(c3ccccc3Cl)CC2)ccc1Oc1cccc(Cl)c1 — remaining binding (RPS6KA3 N-terminal kinase domain; cell-free assay; 1 µM): 92%
Cc1cnn2ncc(-c3ccnc(N(C)C)n3)c2c1 — remaining binding (RPS6KA3 N-terminal kinase domain; binding; 1 µM): 95%
O=C(O)[C@H]1[C@H](Cn2nnc3ccccc3c2=O)CC[C@@H]1C(=O)c1ccc(OCCC2CCOCC2)cc1 — remaining binding (RPS6KA3 N-terminal kinase domain; cell-free assay; 1 µM): 81%
O=C(c1ccc(Nc2ncc(Cl)c(-c3cc4ccccc4s3)n2)cc1)N1CCC(N2CCCC2)CC1 — remaining binding (RPS6KA3 N-terminal kinase domain; binding; 1 µM): 42%
Cc1noc([C@H]2C[C@@H](c3ccc(C(F)(F)F)cc3)CN(C(=O)N3CCS(=O)(=O)C3)C2)n1 — remaining binding (RPS6KA3 N-terminal kinase domain; cell-free assay; 1 µM): 100%
COc1cnc(Nc2cccc(S(N)(=O)=O)c2)nc1N1CCN(c2ccccc2)CC1 — remaining binding (RPS6KA3 C-terminal kinase domain; binding; 1 µM): 81%
c1cncc(-c2cccc(Nc3nccc(NC4CCCCC4)n3)c2)c1 — remaining binding (RPS6KA3 C-terminal kinase domain; binding; 10 µM): 79%
C[C@@H](c1ccc(-n2cnc3c(N)ncnc32)cc1)N1CCc2nn(C)c(Cc3ccccc3)c2C1=O — remaining binding (RPS6KA3 N-terminal kinase domain; binding; 0.1 µM): 56%
Cc1nccc(COC(=O)N2C[C@@H]3[C@@H](CNC(=O)c4ccc5[nH]nnc5c4)[C@@H]3C2)n1 — remaining binding (RPS6KA3 C-terminal kinase domain; cell-free assay; 1 µM): 86%
COc1ccnn2ncc(-c3ccnc(N(C)C)n3)c12 — remaining binding (RPS6KA3 N-terminal kinase domain; binding; 1 µM): 85%
O=C(NCCCN1CCOCC1)c1ccc(Nc2ncc(Cl)c(-c3ccc(Cl)s3)n2)cc1 — remaining binding (RPS6KA3 N-terminal kinase domain; binding; 1 µM): 61%
